Shown are actives, neighbours in structure and some others; about 0.61% of the full set was active somewhere.
F508del corr – CFTR F508del correction in bronchial cells | AID 720511 | 350,000 compounds, 0.36% hits | CFBE cells, YFP halide quenching; stimulated with forskolin plus potentiator P3; % fluorescence drop versus neutral controls | activity (quench increase), % at 7.58 µM;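 active means mean added fluorescence quench of at least 8% versus neutral control, with both replicates also reaching 8%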;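 further: cells transiently co-express mutant CFTR-F508del with the halide-sensitive YFP; corrector assay measuring rescue of mutant channel to the surface after 24 h compound exposure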
XiGFP reactiv – activators of X-chromosome reactivation in mouse fibroblasts; AID 743238; 360,000 compounds, 0.055% hits; XiGFP mouse fibroblasts, % GFP-positive cells imaging, 3 d; cells co-treated with 5-aza-dC sensitizer; scaled so ellipticine positive control = 100%; activation, % at 7.58 µM;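 active means mean normalized replicate activation at least 10% and every replicate at or above 10%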;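 further: 0% = median of on-plate neutral control wells and 100% = ellipticine 6 µM median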
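Material: SV40-immortalized XiGFP fibroblast cells, line 68-5-11 | Buffer or medium: DMEM containing 5-aza-dC | Dosing: One concentration, pinned | Times: 3 d treatment, 15 min room-temperature fixation | Controls: Ellipticine 6 µM positive control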
E-selectin induc – induces E-selectin expression in human endothelial cells. AID 686992. 260,000 compounds, 0.37% hits. P16581. activation, % at 7.58 µM. HUVEC E-selectin immunofluorescence imaging; normalized: neutral wells 0, TNF-alpha wells 100;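 active means mean E-selectin-positive cell signal at least 10% of the positive control, reached in at least 60% of replicates, without over 20% cell loss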
Target sequence (P16581 whole entry, looked up): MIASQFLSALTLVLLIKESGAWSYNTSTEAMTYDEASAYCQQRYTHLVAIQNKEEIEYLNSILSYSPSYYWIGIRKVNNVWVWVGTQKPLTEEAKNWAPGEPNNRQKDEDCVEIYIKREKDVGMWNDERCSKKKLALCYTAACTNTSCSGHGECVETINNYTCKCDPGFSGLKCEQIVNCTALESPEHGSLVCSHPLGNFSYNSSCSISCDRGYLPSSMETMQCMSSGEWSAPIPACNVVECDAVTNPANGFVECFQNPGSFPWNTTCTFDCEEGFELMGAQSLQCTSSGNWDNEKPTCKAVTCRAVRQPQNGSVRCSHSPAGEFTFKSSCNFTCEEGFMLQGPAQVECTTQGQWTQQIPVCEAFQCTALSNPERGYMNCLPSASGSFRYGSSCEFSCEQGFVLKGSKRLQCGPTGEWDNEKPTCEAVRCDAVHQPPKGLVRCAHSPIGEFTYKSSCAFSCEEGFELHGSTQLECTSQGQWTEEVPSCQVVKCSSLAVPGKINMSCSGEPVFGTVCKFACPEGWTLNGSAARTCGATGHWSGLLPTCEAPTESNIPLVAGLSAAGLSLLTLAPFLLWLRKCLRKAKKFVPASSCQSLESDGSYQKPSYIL
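System: HUVEC, human umbilical vein endothelial cells; quantity: 3,000 cells/well; buffer or medium: EGM-2 medium, gelatin-coated wells; dosing: single-point compound dose; detection: immunofluorescence imaging; evaluation: % PE-positive cells; benchmarks: TNF-alpha, DMSO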
Numbers without * were called inactive; . = not tested or not shown.

SMILES	F508del corr	XiGFP reactiv	E-selectin induc
Cc1ccc(C(=O)NC(=S)NNC(=O)c2ccccc2O)cc1	9.7*	0	0
O=C(c1ccc(Br)cc1)c1cc2ccc(O)cc2oc1=O	-2	0	46*
CCN1C(=O)C(=O)c2cc(C)ccc21	3	1	0
C[C@@H]1CN([C@H](C)CO)C(=O)c2cccc(NC(=O)C3CCCCC3)c2O[C@H]1CN(C)Cc1ccccc1	0	0	0
CCOC(=O)C1CCCN(c2nc3ccccc3nc2NS(=O)(=O)c2ccc(C)cc2)C1 (centres undefined)	21*	0	0
COc1ccc(-c2cccc(-c3nc(C(=O)NCC(F)(F)F)cc4c3[C@H](CCO)N([S@@](=O)C(C)(C)C)C4)c2)cc1	2	0	0
COC(=O)c1ccc(C(=O)NC2CCCc3c2cnn3-c2ccc(C)c(C)c2)cc1 (centres undefined)	10*	1	0
CC(C)(C)c1ccccc1NC(=O)CN1C(=O)NC2(CCCCCC2)C1=O	30*	0	0
CCN(CC)C(=O)c1oc2ccc(S(=O)(=O)N3CC(C)CC(C)C3)cc2c1C (centres undefined)	9.2*	0	.
C=C[C@H](COC(C)=O)N(C(=O)OC(C)(C)C)S(=O)(=O)c1ccc(Br)cc1	1	.	.
CC(C)(C)OC(=O)CC[C@]12N=C(c3ccc(OCCCO)cc3)O[C@H]1c1ccccc1CN(C(=O)c1ccccc1)C2=O	0	.	.
C/C=C/c1ccc2c(c1)O[C@H](CN(C)C(=O)Nc1cccc(F)c1)[C@H](C)CN([C@@H](C)CO)S2(=O)=O	4	-1	0
Cc1cc(Br)cc(/C=N/NC(=O)c2ccc3c(c2)OCO3)c1O	9.3*	0	3
C[C@@H]1CN([C@H](C)CO)C(=O)c2cccc(NS(=O)(=O)c3cn(C)cn3)c2O[C@H]1CN(C)C(=O)Nc1ccc(F)cc1	5	0	410*
C[C@@H]1CCCCO[C@H](CN(C)C(=O)Nc2ccccc2)[C@@H](C)CN([C@@H](C)CO)C(=O)c2cc(NS(=O)(=O)c3ccccc3)ccc2O1	1	0	.
c1ccc(Nc2nnc(-c3cccnc3)s2)cc1	-5	0	48*
O=C(N[C@H]1CC[C@@H](CCNS(=O)(=O)c2cccc(Cl)c2)O[C@H]1CO)c1ccc(F)cc1	2	0	0
CO[C@H]1CN(C)C(=O)c2ccc(NC(C)=O)cc2OC[C@H](C)N(C(=O)c2ccccc2F)C[C@H]1C	-2	0	0
O=S(=O)(Cc1ccccc1)NCC[C@H]1CC[C@@H](NS(=O)(=O)c2ccccc2)[C@@H](CO)O1	1	-1	0
CCC(=O)NC[C@@H]1N[C@@H](CO)[C@H]1c1ccc(C2=CCCC2)cc1	-3	0	0
C/C=C/c1ccc2c(c1)O[C@@H](CN(C)C(=O)CC)[C@H](C)CN([C@H](C)CO)S2(=O)=O	0	-1	0
CC(C)C[C@H]1COCc2cn(nn2)CC[C@@H](C)C(=O)N1	.	0	.
C[C@@H]1CN([C@H](C)CO)C(=O)c2cc(NS(=O)(=O)c3cn(C)cn3)ccc2O[C@H]1CN(C)C(=O)Nc1ccc(F)cc1	2	0	-3
CN(C)N=Nc1ccc(S(=O)(=O)NC(Cc2ccccc2)C(=O)O)cc1 (centres undefined)	2	0	0
CCCNC(=O)N(C)C[C@H]1Oc2cc(Br)ccc2S(=O)(=O)N([C@H](C)CO)C[C@H]1C	0	0	-1
SMILES	F508del corr	XiGFP reactiv	E-selectin induc
COc1ccc2c3c(n(C)c2c1)[C@H](CO)N(C(=O)c1cnccn1)CC31CN(C(=O)c2cnccn2)C1	0	0	0
CC(=O)OCC(=O)NCCCOc1cccc(CN2CCCCC2)c1	8.3*	0	0
CN(C)c1ccc(/C=N/NC(=O)C2COc3ccccc3O2)o1 (centres undefined)	.	0	.
N#CCSc1nc2ccccc2c(=O)n1CCCC(=O)NCc1ccco1	0	0	1
CO[C@H]1CN(C)C(=O)c2ccc(NC(=O)Nc3cc(F)ccc3F)cc2OC[C@H](C)N(C)C[C@H]1C	0	0	0
COc1ccc(S(=O)(=O)N(C)C[C@H]2Oc3ccc(NC(=O)C4CCCCC4)cc3C(=O)N([C@@H](C)CO)C[C@H]2C)cc1	-3	0	0
COCC(=O)Nc1ccc2c(c1)C(=O)N(C)[C@H]1CC[C@H](CC(=O)NCC(F)(F)F)O[C@@H]1CO2	-1	0	0
O=C1c2cccc3c([N+](=O)[O-])ccc(c23)C(=O)N1O	1	17*	2
Cc1cc(C)cc(NC(=O)Cc2ccc(NC3=NC4CS(=O)(=O)CC4S3)cc2)c1 (centres undefined)	2	0	51*
Cc1ccc(NC(=O)c2ccc(Cl)c(S(=O)(=O)Nc3c(C)n(C)n(-c4ccccc4)c3=O)c2)cc1Cl	12*	0	0
COc1cc(Nc2c3c(nc4ccccc24)CCC3)cc(OC)c1OC	8.6*	0	0
CCNC(=O)C[C@H]1CC[C@H](NS(=O)(=O)c2ccc(F)cc2)[C@H](CO)O1	-1	0	0
CO[C@@H]1CN(C)C(=O)c2cc(NC(C)=O)ccc2OC[C@H](C)N(Cc2ccccc2F)C[C@H]1C	0	0	0
C[C@@H]1CN([C@@H](C)CO)S(=O)(=O)c2ccc(C#CC3CC3)cc2O[C@H]1CN(C)Cc1ccccc1F	4	-1	0
Cn1c2ccccc2c2cc([N+](=O)[O-])ccc21	-1	0	0
C[C@@H]1CN([C@@H](C)CO)C(=O)c2cc(N(C)C)ccc2O[C@@H](C)CCCCO[C@H]1CN(C)C(=O)c1ccccc1	2	0	0
CS(=O)(=O)N1[C@H](C#N)[C@H](c2ccccc2-c2ccccc2)[C@H]1CO	7	0	0
Cc1ccccc1/C=N/Nc1nc2ccccc2[nH]1	1	0	.
CCOC(=O)c1[nH]c(C)c(/C(O)=C2\C(=O)C(=O)N(CCN3CCOCC3)C2c2ccco2)c1C (centres undefined)	-1	0	.
CCCN1[C@H](C(=O)NCC2CC2)[C@@H](CO)[C@@H]2Cn3c(ccc(/C=C/c4ccccc4)c3=O)[C@@H]21	2	0	0
COc1ccccc1S(=O)(=O)Nc1ccc2c(c1)C(=O)N(C)C[C@H](OC)[C@H](C)CN[C@@H](C)CO2	-1	-1	0
Cc1cc2cc(CNC(=O)CCC(=O)O)ccc2n1C	0	0	.
CN1CCN(S(=O)(=O)c2ccc(Cl)s2)CC1	1	0	0
CCCNC(=O)N1[C@@H](CO)[C@@H](c2ccccc2)C12CN(CCC(F)(F)F)C2	1	0	0
C[C@H](CO)N1C[C@H](C)[C@H](CN(C)S(C)(=O)=O)Oc2ccc(NC(=O)C3CCCCC3)cc2C1=O	-2	0	41*
Cc1ccc(-c2cnc3c(c2)C(=O)N([C@@H](C)CO)C[C@@H](C)[C@H](CN(C)C(=O)c2ccc(F)cc2)O3)cc1	2	1	0
CCNC(=O)C[C@H]1CC[C@H]2[C@@H](COC[C@H](O)CN2Cc2ccncc2)O1	1	0	0

High-throughput results: PubChem, Broad Institute
